Source: ChEMBL document CHEMBL4145586, “Hinduchelins A-D, Noncytotoxic Catechol Derivatives from Streptoalloteichus hindustanus” (J Nat Prod, 2018)
The source made the active and inactive calls. No cut-off for these calls is given here.

Key:
HL-60 = experiment: Cytotoxicity against human HL60 cells assessed as effect on cell viability at 50 uM after 48 hrs by MTT assay; assay type: cell-based; settings: hl-60, 48 h
A549 = experiment: Cytotoxicity against human A549 cells assessed as effect on cell viability at 50 uM after 48 hrs by MTT assay; assay type: cell-based; settings: a549, 48 h
SMMC-7721 = experiment: Cytotoxicity against human SMMC7721 cells assessed as effect on cell viability at 50 uM after 48 hrs by MTT assay; assay type: cell-based; settings: smmc-7721, 48 h
MCF7 = experiment: Cytotoxicity against human MCF7 cells assessed as effect on cell viability at 50 uM after 48 hrs by MTT assay; assay type: cell-based; settings: mcf7, 48 h
SW480 = experiment: Cytotoxicity against human SW480 cells assessed as effect on cell viability at 50 uM after 48 hrs by MTT assay; assay type: cell-based; settings: sw480, 48 h
[1] = Metal chelating activity assessed as iron-compound complex formation by measuring increase in pyoverdine production in Pseudomonas aeruginosa PAO1 at 50 uM by fluorescence assay
In short: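 PAO1 grown overnight in LB broth at 37 °C with shaking, then diluted to OD600 0.02 in ABTGC medium. Pyoverdine fluorescence was read on a plate reader, normalized to OD600 and reported as relative fluorescence units.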

Row | Activity [1] | SMILES | Activity (HL-60) | Activity (A549) | Activity (SMMC-7721) | Activity (MCF7) | Activity (SW480)
1 |  | COc1cccc(-c2nc(C(=O)NC[C@@H](O)c3ccccc3)c(C)o2)c1OC | Non-Toxic | Non-Toxic | Non-Toxic | Non-Toxic | Non-Toxic
2 |  | COc1cccc(-c2nc(C(=O)NCCc3ccccc3O)c(C)o2)c1O | Non-Toxic | Non-Toxic | Non-Toxic | Non-Toxic | Non-Toxic
3 |  | COc1cccc(-c2nc(C(=O)NCCc3ccccc3O)c(C)o2)c1OC | Non-Toxic | Non-Toxic | Non-Toxic | Non-Toxic | Non-Toxic
4 | Active | COc1cccc(-c2nc(C(=O)NCCc3ccccc3)c(C)o2)c1O | Non-Toxic | Non-Toxic | Non-Toxic | Non-Toxic | Non-Toxic
